Series [1] concerns the target T1, Dual specificity mitogen-activated protein kinase kinase 6 (Homo sapiens) (UniProt P52564).
T1 sequence (whole entry): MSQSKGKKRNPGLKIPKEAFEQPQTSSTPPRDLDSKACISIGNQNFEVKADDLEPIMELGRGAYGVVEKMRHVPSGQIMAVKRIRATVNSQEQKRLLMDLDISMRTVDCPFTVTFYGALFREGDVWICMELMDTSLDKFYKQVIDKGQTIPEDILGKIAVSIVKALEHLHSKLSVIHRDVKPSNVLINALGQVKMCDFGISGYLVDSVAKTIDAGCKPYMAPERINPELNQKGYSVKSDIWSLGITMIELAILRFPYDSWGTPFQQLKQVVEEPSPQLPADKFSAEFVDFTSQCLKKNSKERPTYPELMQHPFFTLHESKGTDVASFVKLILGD
Nature of the series: Inhibition of human wild type partial length MEK6 (K36 to D344 residues) expressed in bacterial expression system at 1 uM measured by Kinomescan assay.

Series [2] deals with Mitogen-activated protein kinase 10 (Homo sapiens) (UniProt P53779). Nature of the series: Inhibition of wild type partial length human JNK3 (V28 to Q422 residues) expressed in mammalian expression system at 10 uM measured by Kinomescan assay. In outline:
(§1)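 Kinome-wide binding scan on the scanEDGE DiscoverX platform, covering 97 kinases, each tested at a single compound concentration of 10 μM.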

For series [3], the target named is Dual specificity mitogen-activated protein kinase kinase 2 (Homo sapiens) (UniProt P36507). The experiment in a line: Inhibition of human MEK2 in human MIA PaCa-2 cells assessed as decrease of p42/44 MAPK phosphorylation in presence of U0126 at 10 uM measured after 5 hrs by Westren blot assay. In kind it is cell-based. The gist of the method:
(§2)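 CD18 or MiaPaCa2 cells pretreated with U0126 (1 or 5 μM) for 1 h, then MEK4 inhibitor (10 μM) added for 5 h. Phospho- and total p42/44 MAPK detected by Western blot with HSP90 as loading control. Blots representative of at least three biological replicates.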

The target in series [4] is T2, Dual specificity mitogen-activated protein kinase kinase 7 (Homo sapiens) (UniProt O14733).
T2 sequence (whole entry): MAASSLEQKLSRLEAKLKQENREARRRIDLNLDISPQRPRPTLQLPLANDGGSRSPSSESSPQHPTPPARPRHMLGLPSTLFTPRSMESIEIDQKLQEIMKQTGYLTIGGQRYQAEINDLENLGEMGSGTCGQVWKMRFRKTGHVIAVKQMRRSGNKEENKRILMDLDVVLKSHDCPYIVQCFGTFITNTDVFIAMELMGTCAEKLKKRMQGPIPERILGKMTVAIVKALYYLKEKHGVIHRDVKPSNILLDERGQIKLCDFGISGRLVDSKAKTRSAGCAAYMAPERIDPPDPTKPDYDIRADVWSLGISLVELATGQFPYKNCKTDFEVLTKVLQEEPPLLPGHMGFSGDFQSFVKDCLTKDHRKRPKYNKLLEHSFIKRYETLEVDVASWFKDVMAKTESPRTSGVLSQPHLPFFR
The experiment in a line: Inhibition of human wild type full length MEK7 (M1 to R417 residues) expressed in mammalian expression system at 10 uM measured by Kinomescan assay.

Series [5] has as its target Mitogen-activated protein kinase 9 (Homo sapiens) (UniProt P45984). The experiment in a line: Inhibition of wild type full length human JNK2 (M1 to Q382 residues) expressed in mammalian expression system at 10 uM measured by Kinomescan assay. The gist of the method:
as §1

Series [6] addresses Dual specificity mitogen-activated protein kinase kinase 1 (Homo sapiens) (UniProt Q02750). The experiment in a line: Inhibition of human MEK1 in human HPAF-II cells assessed as decrease of p42/44 MAPK phosphorylation in presence of U0126 at 10 uM measured after 5 hrs by Westren blot assay. It counts as cell-based. The gist of the method:
as §2

Another series deals with Cytochrome P450 3A4 (Homo sapiens, UniProt P08684). Nature of the series: Inhibition of CYP3A4 (unknown origin). In kind it is ADME.
Chain of Cytochrome P450 3A4 (P08684 whole entry): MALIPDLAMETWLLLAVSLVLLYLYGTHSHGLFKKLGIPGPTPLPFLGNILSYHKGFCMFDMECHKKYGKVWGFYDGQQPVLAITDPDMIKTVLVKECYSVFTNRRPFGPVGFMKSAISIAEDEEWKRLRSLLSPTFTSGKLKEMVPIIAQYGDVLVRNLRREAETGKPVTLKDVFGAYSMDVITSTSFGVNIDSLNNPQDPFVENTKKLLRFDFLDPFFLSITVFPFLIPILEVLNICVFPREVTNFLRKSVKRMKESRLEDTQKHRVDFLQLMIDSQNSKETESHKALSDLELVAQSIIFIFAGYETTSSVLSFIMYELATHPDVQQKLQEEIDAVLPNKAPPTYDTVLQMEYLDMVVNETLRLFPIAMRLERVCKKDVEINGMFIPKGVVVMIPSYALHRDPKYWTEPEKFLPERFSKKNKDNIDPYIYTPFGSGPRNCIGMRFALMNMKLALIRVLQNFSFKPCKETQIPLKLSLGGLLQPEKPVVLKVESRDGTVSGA
In series [7] the target is Dual specificity mitogen-activated protein kinase kinase 1 (Homo sapiens) (UniProt Q02750). Nature of the series: Inhibition of human MEK1 in human MIA PaCa-2 cells assessed as decrease of p42/44 MAPK phosphorylation in presence of U0126 at 10 uM measured after 5 hrs by Westren blot assay. It counts as cell-based. The gist of the method:
as §2

In series [8] the target is T1, Dual specificity mitogen-activated protein kinase kinase 6 (Homo sapiens). The experiment in a line: Inhibition of human MEK6 in human HEK293T cells assessed as inhibition of anisomycin-induced p38 MAPK phosphorylation at 100 uM measured after 5 hrs by Western blot assay. In kind it is cell-based. In outline:
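HEK293T cells pretreated with anisomycin (3 μg/mL) for 45 min, then given inhibitor (100 μM) for 5 h. Phospho- and total p42/44 MAPK and p38 MAPK, plus MEK7, detected by Western blot with HSP90 as loading control. Blots representative of at least three biological replicates.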

Series [9] concerns the target T3, Dual specificity mitogen-activated protein kinase kinase 5 (Homo sapiens) (UniProt Q13163).
T3 sequence (whole entry): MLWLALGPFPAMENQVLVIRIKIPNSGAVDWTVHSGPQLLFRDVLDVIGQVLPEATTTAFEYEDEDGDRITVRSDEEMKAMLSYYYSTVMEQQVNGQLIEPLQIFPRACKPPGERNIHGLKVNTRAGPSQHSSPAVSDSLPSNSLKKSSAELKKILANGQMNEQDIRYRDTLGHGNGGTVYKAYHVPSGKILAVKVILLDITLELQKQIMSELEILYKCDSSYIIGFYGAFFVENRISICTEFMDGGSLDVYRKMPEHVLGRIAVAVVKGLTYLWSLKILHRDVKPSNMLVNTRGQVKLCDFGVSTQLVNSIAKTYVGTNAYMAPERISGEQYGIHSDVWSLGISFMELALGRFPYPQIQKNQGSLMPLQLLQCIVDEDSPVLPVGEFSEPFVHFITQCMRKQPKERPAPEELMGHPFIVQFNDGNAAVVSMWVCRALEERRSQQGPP
Nature of the series: Inhibition of human wild type partial length MEK5 (L98 to P448 residues) expressed in mammalian expression system at 10 uM measured by Kinomescan assay. In outline:
as §1

In series [10] the target is Mitogen-activated protein kinase 8 (Homo sapiens) (UniProt P45983). Nature of the series: Inhibition of wild type full length human JNK1 (M1 to Q384 residues) expressed in mammalian expression system at 10 uM measured by Kinomescan assay. In outline:
as §1

Series [11] concerns the target T4, Dual specificity mitogen-activated protein kinase kinase 3 (Homo sapiens) (UniProt P46734).
T4 sequence (whole entry): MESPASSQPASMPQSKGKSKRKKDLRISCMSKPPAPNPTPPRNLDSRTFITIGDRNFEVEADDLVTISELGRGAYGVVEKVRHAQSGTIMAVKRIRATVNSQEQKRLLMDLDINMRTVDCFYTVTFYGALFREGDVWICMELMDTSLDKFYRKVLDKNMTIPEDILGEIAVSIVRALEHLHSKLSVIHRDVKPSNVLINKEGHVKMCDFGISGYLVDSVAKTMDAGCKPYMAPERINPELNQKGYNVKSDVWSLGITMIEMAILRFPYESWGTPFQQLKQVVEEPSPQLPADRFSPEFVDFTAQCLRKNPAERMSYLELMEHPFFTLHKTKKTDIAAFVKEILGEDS
The experiment in a line: Inhibition of human wild type full length MEK3 (M1 to S318) expressed in mammalian expression system at 10 uM measured by Kinomescan assay. The gist of the method:
as §1

Series [12] deals with T3, Dual specificity mitogen-activated protein kinase kinase 5 (Homo sapiens). The experiment in a line: Inhibition of human wild type partial length MEK5 (L98 to P448 residues) expressed in mammalian expression system at 1 uM measured by Kinomescan assay.

The source made the active and inactive calls. The rule behind the calls is not given here.

Chain of Dual specificity mitogen-activated protein kinase kinase 1 (Homo sapiens) (Q02750 whole entry): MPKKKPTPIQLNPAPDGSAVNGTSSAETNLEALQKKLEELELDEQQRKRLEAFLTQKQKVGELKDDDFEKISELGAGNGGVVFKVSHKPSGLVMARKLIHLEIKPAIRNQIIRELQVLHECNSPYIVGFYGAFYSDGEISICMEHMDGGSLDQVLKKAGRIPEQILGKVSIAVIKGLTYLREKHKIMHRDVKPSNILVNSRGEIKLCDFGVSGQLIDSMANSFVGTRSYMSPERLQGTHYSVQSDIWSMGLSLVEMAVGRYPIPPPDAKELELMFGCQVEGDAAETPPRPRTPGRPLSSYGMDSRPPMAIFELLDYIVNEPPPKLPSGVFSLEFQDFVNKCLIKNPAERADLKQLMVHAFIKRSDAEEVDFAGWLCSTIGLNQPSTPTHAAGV
Chain of Dual specificity mitogen-activated protein kinase kinase 2 (Homo sapiens) (P36507 whole entry): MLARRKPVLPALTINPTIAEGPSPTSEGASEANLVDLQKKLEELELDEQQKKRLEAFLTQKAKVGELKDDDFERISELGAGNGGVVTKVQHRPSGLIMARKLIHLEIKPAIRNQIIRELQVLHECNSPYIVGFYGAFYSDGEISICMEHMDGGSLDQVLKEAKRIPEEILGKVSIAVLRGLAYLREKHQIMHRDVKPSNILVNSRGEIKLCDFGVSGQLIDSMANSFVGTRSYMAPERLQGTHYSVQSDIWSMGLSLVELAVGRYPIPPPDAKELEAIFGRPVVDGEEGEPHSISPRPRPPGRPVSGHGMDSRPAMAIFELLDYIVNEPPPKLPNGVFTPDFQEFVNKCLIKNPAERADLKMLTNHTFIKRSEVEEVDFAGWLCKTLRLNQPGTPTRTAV
Chain of Mitogen-activated protein kinase 10 (Homo sapiens) (P53779 whole entry, the tested form may be a part): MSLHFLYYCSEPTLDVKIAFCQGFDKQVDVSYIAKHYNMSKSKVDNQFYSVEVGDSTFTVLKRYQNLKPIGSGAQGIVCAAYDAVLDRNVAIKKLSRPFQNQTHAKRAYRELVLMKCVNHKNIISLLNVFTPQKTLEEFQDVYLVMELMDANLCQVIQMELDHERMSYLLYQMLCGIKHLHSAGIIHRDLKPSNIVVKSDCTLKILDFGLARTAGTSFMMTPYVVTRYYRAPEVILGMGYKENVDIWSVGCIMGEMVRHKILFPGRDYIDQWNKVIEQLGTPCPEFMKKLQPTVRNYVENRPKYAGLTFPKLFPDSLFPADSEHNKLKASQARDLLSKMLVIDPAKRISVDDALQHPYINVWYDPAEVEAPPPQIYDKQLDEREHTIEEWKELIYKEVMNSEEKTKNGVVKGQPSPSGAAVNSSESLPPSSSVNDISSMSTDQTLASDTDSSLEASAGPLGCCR
Chain of Mitogen-activated protein kinase 8 (Homo sapiens) (P45983 whole entry, the tested form may be a part): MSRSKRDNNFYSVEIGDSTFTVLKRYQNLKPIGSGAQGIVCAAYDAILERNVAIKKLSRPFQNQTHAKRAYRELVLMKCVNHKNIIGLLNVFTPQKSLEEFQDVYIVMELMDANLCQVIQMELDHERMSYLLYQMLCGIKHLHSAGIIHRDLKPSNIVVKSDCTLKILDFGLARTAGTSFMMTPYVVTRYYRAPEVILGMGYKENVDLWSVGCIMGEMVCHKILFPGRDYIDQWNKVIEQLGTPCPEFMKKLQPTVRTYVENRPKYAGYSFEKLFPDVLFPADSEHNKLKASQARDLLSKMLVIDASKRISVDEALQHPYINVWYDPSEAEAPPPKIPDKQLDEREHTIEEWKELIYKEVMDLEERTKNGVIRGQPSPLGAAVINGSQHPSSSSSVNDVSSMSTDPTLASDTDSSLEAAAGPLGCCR
Chain of Mitogen-activated protein kinase 9 (Homo sapiens) (P45984 whole entry, looked up, the tested form may be a part): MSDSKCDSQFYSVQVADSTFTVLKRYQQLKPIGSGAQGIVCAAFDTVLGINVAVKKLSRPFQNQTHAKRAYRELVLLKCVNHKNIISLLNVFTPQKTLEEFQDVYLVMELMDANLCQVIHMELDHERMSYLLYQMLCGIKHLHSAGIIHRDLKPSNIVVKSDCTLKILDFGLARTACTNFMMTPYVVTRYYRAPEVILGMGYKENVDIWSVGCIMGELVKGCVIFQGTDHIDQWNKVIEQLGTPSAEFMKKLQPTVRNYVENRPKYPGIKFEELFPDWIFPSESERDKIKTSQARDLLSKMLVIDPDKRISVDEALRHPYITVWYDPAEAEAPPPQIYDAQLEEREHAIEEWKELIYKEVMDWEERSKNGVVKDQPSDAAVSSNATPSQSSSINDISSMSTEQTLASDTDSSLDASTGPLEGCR

Turning to `NC(=O)c1ccc(NS(=O)(=O)c2cccc(-c3n[nH]c4cc(F)ccc34)c2)cc1`, the inhibition turned out to be 48% in series [1]; 99% in series [4]; 99% in series [9]; 99% in series [11]; 87% in series [12]. Further, the inhibition result in series [2], in series [3], in [5], in series [6], in series [7] and in series [10] was “Active” throughout. In addition, the “inhibition (INH)” value on Cytochrome P450 3A4 was “Not Active”. For the same molecule, in [8], the inhibition entry is “inactive”.

Turning to `NS(=O)(=O)c1ccc(-c2n[nH]c3cc(F)ccc23)cc1`, the inhibition worked out at 12% in series [1]; 79% in series [4]; 76% in [9]; 91% in series [11]; 22% in [12]. The inhibition entry in series [3], in [6] and in series [7] was “Active” in each case. Also, the “inhibition (INH)” value at Cytochrome P450 3A4 is “Not Active”. For the same molecule, in series [8], the inhibition entry was “inactive”.

The values above are taken from ChEMBL document CHEMBL4837264, “Rational Design, Optimization, and Biological Evaluation of Novel MEK4 Inhibitors against Pancreatic Adenocarcinoma” (ACS Med Chem Lett, 2021).
